A selection: hits, their analogues and other compounds. The true share with any hit is near 1.6%.
MBD2 inh: inhibitors of MBD2 binding to methylated DNA, primary screen, biochemical, TR-FRET, DNA-binding domain, human; Methyl-CpG-binding domain protein 2 (Homo sapiens), Q9UBB5; MBD2 binding to methylated oligonucleotide; inhibition, % at 4.4 µM; actives 0.31% (n = 370,000); in the data active means inhibition above about 13%
LEDGF integ inh: blockers of LEDGF/p75-dependent integrase strand transfer – biochemical, TR-FRET, high throughput, primary screen; TR-FRET IN-LEDGF/p75 DNA integration, Eu/Cy5; actives 0.64% (n = 370,000); HIV-1 integrase (with human LEDGF/p75); AID 743269, 2014; inhibition, % at 3.7 µM;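 active means inhibition above the screen-wide mean plus 3 SD, cut at about 13% in these data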;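 further: signal is the Cy5 over europium emission ratio at 671 and 618 nm; 0% = plate median of compound wells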
TDP2 absorb: human TDP2 enzyme inhibitors, primary screen, biochemical, epi absorbance, recombinant enzyme; actives 0.34% (n = 370,000); Tyrosyl-DNA phosphodiesterase 2 (Homo sapiens), O95551; T5PNP hydrolysis, p-nitrophenol absorbance 415 nm; inhibition, % at 12.8 µM;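 active means inhibition above the mean of all tested compounds plus 3 SD, set per campaign, cut at about 25% in these data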;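 further: 0% = DMSO with enzyme and 100% = buffer with substrate but no TDP2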
Target sequence (O95551 whole entry, looked up): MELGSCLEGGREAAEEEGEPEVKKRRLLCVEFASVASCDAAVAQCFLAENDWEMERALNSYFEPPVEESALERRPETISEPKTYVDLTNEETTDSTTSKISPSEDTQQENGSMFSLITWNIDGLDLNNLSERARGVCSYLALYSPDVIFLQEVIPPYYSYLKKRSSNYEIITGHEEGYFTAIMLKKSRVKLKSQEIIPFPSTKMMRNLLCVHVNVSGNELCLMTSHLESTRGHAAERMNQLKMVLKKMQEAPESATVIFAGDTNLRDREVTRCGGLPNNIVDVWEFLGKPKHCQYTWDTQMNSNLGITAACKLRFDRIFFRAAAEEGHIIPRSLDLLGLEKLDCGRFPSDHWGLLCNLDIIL
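Read-out basis: percent inhibition. System: recombinant human TDP2. Buffer or medium: Mg2+-containing Tris-HCl buffer, pH 7.5. Repeats: single replicate. Timing: reaction 2 h, 37 °C. Benchmarks: high control without enzyme, low control DMSO plus TDP2. Probe or stimulus: 5 mM T5PNP. Doses: 12.8 µM only. Measured by: epi absorbance of p-nitrophenol freed from T5PNP by hydrolysis.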
UHRF1 binding: UHRF1 methylated DNA binding inhibitors, primary screen, counter-screen for MBD2 inhibitor project, biochemical, TR-FRET, human UHRF1, single concentration | inhibition, % at 4.4 µM | E3 ubiquitin-protein ligase UHRF1 (Homo sapiens), Q96T88 | UHRF1 binding to methylated oligo | actives 0.75% (n = 370,000) | AID 687016, 2013; in the data active means inhibition above about 21%;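 further: UHRF1 SRA domain binding a hemimethylated CpG hairpin DNA probe; 0% = median of test compound wells and 100% = reference inhibitor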
Active calls of the source: *; ! = a repeat was not active.

SMILES | MBD2 inh | LEDGF integ inh | TDP2 absorb | UHRF1 binding
C/C(=N\OCc1ccc(C#N)cc1)c1ccccc1 | 0 | -4 | 10 | 71*
CC(=O)Nc1ccc(-c2ccnc3c2CC(C(=O)NCc2ccco2)O3)cc1 (stereo not given) | -1 | -3 | -10 | 1
CCCN1C2CCCC1CC(NC(=O)c1ccccc1OC)C2 (stereo not given) | -3 | -1 | -5 | -2
COc1ccc2cc3[n+](cc2c1OC)CCc1cc2c(cc1-3)OCO2 | -15 | 0 | -6 | 23*!
COc1ccc(NC(=O)/C(C#N)=C/c2ccc(-c3ccccc3C(=O)O)o2)cc1 | -1 | 2 | -23 | -5
O=C(O)c1ccc(N/N=C/C=C/c2ccccc2)cc1 | 2 | 0 | -4 | 21*
CCC(=O)N(CCC(Cc1ccccc1)c1ccc2c(c1)OCO2)Cc1ccccc1F (stereo not given) | 3 | 1 | -10 | 25*
CCc1ccc(C(=O)COC(=O)C2=NN(c3ccccc3)C(=O)CC2)cc1 | -3 | 0 | -8 | -3
COC(=O)c1n[nH]nc1-c1ccccc1 | 2 | 0 | 4 | 22*
CCOc1cc(/C=N/NC(=O)c2ccccn2)ccc1OC(=O)c1ccc(F)cc1 | 1 | 1 | -5 | -1
Oc1ccc(C=Nc2cccc3ccccc23)c(O)c1 | -7 | 12 | 16 | -12
COc1ccccc1NC(=O)CN1CCN(C(=O)c2ccco2)CC1 | 0 | 1 | -6 | 27*
OCCCCNCc1cc(Br)ccc1OCc1ccccc1 | 10 | 0 | 1 | 29*
CCOc1c2ccc(C(=O)NCCCCc3ccccc3)cc2nn1CC | 3 | -1 | 10 | 9
CCN(CC)CCCn1c(=S)[nH]c2ncccc2c1=O | 11 | 2 | 3 | 21*
O=C1C=C(NC2=CC3OC(c4ccccc4)OCC3OC2=O)CCC1 (stereo not given) | 5 | -2 | -7 | 3
O=c1[nH]c2cc3c(cc2cc1CN(Cc1ccccc1)Cc1nnnn1Cc1ccco1)OCCO3 | -1 | 16* | -5 | 1
Cc1ccc(/C=N/Nc2nc(C)cc(C)n2)cc1 | -2 | 1 | 15 | 1
CCc1ccc(S(=O)(=O)/N=C2\C=C(NS(=O)(=O)c3ccccc3)C(=O)c3ccccc32)cc1 | -13 | 11 | 18 | -2
Brc1cccc(-c2nc3cccnc3nc2-c2cccc(Br)c2)c1 | -3 | 3 | 1 | -4
CCCC/C=C1\CCc2c([nH]c3ccccc23)C1=O | 0 | 0 | -3 | 24*
CNC1=C(N(C(C)=O)c2ccc(Br)cc2)C(=O)c2ccccc2C1=O | -20 | 23* | 53* | 0
O=C(COC(=O)/C=C/c1cccc(C(F)(F)F)c1)NCc1ccco1 | 6 | 28* | 2 | 2
CCOC(=O)c1cc2c(ccc3ccccc32)oc1=O | -5 | -3 | -6 | 29*
CC(=O)N1CCOc2ccc(S(=O)(=O)N3CCC(C(=O)Nc4cc(C)ccc4C)CC3)cc21 | 5 | -3 | 1 | 3
SMILES | MBD2 inh | LEDGF integ inh | TDP2 absorb | UHRF1 binding
CCOc1ccc(CN(C)C(=O)c2cccnc2OCC)cc1OC | -3 | -2 | 10 | -1
Cc1ccc(CCNS(=O)(=O)c2c(C)nc3sccn3c2=O)cc1 | 5 | 9 | -9 | 23*
COC[C@@H](O)[C@H]1OCc2cc(OC)ccc2[C@@H]1/C=C/c1ccccc1 | 4 | -4 | 7 | 2
CC1=C(C(=O)N(C)C)CC(CC(=O)NCCc2ccccn2)C(=O)N1Cc1ccc(C(C)(C)C)cc1 (stereo not given) | 5 | -1 | -7 | 21*
Cc1cccc(/C=N/NC(=O)c2ccc(NC(=O)c3ccccc3C)cc2)n1 | -3 | 0 | -3 | 1
O=C(Nc1ccc(C(=O)N2CCCC2)cc1)c1ccc2c(c1)OCO2 | 4 | -1 | -2 | 1
Cc1ccc(-c2c[n+](CC(=O)Nc3ccc(C)cc3C)c3n2CCC3)cc1 | 0 | -4 | -5 | 37*

Screening results from PubChem.
